For orientation: inhibition means how much of the control response was suppressed. One may read the IC50 as the concentration that inhibits the measured activity by half.

Chain of CYP2D6 (P10635 whole entry): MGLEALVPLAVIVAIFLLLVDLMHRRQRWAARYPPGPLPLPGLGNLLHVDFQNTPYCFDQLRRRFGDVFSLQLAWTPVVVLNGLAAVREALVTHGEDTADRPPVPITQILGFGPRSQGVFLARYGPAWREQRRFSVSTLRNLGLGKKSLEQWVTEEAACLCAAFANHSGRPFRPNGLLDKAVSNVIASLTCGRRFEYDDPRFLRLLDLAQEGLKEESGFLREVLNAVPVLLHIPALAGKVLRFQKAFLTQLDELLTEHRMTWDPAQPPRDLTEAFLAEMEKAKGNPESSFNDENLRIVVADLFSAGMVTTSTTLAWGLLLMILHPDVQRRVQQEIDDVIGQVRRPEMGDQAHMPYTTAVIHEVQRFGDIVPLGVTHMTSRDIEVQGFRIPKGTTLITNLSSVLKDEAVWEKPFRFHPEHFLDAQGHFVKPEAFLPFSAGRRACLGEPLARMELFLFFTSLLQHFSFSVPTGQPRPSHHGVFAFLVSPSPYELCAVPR
Chain of CYP3A4 (P08684 whole entry): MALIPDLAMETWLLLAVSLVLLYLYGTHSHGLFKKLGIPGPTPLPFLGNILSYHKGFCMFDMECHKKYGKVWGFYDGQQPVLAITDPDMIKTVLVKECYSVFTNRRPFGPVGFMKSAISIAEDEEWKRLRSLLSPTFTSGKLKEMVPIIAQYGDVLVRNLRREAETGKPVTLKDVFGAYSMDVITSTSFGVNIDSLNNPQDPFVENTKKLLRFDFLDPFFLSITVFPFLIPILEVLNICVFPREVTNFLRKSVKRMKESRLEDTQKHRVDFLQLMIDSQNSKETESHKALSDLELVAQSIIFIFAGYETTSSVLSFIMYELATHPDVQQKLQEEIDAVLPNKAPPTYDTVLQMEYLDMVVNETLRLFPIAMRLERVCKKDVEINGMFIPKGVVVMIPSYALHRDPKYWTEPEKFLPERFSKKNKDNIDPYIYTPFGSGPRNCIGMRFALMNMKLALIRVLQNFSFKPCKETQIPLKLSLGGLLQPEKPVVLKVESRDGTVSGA

One series has as its target CYP2D6 (Homo sapiens, UniProt P10635). In words: Inhibition of CYP2D6 (unknown origin) at 10 uM. Format: ADME.
Conditions: not given
Regarding `N#Cc1ccc2sc(C(=O)NC3CCN(Cc4ccc(OC5CCNCC5)c(Br)c4)CC3)cc2c1`, at 10 µM the inhibition was 55%.

In another series the target is T1, Urotensin-2 receptor (Homo sapiens, UniProt Q9UKP6).
T1 sequence (Q9UKP6 whole entry): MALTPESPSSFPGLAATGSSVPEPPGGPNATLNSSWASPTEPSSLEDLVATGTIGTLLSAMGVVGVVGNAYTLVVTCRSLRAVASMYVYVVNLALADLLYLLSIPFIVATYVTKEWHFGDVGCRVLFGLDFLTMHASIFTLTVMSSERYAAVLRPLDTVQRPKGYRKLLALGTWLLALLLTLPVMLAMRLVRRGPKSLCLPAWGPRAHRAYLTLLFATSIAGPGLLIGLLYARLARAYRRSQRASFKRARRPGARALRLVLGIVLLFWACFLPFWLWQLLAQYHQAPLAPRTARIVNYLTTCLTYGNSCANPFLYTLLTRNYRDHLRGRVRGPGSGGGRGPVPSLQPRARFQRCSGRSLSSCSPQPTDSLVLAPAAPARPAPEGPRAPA
Kind of series: Displacement of europium-labeled urotensin-2 from human recombinant urotensin-2 receptor expressed in HEK293 cell membranes after 90 mins by filtration based time resolved fluorometric assay.
Conditions: not given
Put shortly: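 Competitive binding against Eu-labeled U-II on membranes of HEK293 cells expressing human UT receptor, read by time-resolved fluorometry. IC50 values are means of at least two measurements.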
Consider `COc1ccccc1-c1ccc2cc(C(=O)NC3CCN(Cc4ccc(OC5CCNCC5)c(Br)c4)CC3)sc2c1`, for which the IC50 was found to be 560 nM.

With `Cc1ccc2sc(C(=O)NC3CCN(Cc4ccc(OC5CCNCC5)c(Br)c4)CC3)cc2c1`, the 50% inhibitory concentration (IC50) amounted to 74 nM.

For `COc1cccc(-c2ccc3cc(C(=O)NC4CCN(Cc5ccc(OC6CCNCC6)c(Br)c5)CC4)sc3c2)c1`, the IC50 is 87 nM.

Consider `O=C(NC1CCN(Cc2ccc(OC3CCNCC3)c(Br)c2)CC1)c1cnccn1`, for which the IC50 was found to be 610 nM.

On to `N#Cc1ccc2cc(C(=O)NC3CCN(Cc4ccc(OC5CCNCC5)c(Br)c4)CC3)sc2c1`, for which the IC50 turned out to be 80 nM.

As to `N#Cc1ccc2sc(C(=O)NC3CCN(Cc4ccc(OC5CCNCC5)c(Br)c4)CC3)cc2c1`, the half-inhibitory concentration (IC50) was 25 nM.

For `Cc1ccc(-c2ccc3cc(C(=O)NC4CCN(Cc5ccc(OC6CCNCC6)c(Br)c5)CC4)sc3c2)cc1`, the IC50 was 140 nM.

As to `O=C(NC1CCN(Cc2ccc(OC3CCNCC3)c(Br)c2)CC1)c1cccs1`, the half-maximal inhibitory concentration (IC50) was 130 nM.

Consider `O=C(NC1CCN(Cc2ccc(OC3CCNCC3)c(Br)c2)CC1)c1cc2ccc(-c3ccc(Cl)cc3)cc2s1`, for which the IC50 was 140 nM.

With `O=C(NC1CCN(Cc2ccc(OC3CCNCC3)c(Br)c2)CC1)c1ccccn1`, the IC50 came to 120 nM.

Consider `O=C(NC1CCN(Cc2ccc(OC3CCNCC3)c(Br)c2)CC1)c1cc2cc(Cl)ccc2s1`, for which the IC50 was 51 nM.

On to `O=C(NC1CCN(Cc2ccc(OC3CCNCC3)c(Br)c2)CC1)c1cscn1`, for which the 50% inhibitory concentration (IC50) was 970 nM.

With `O=C(NC1CCN(Cc2ccc(OC3CCNCC3)c(Br)c2)CC1)c1cc2cc(Br)ccc2s1`, the 50% inhibitory concentration (IC50) came out at 86 nM.

Take `COc1ccc2sc(C(=O)NC3CCN(Cc4ccc(OC5CCNCC5)c(Br)c4)CC3)cc2c1`: the IC50 came out at 100 nM.

Turning to `O=C(NC1CCN(Cc2ccc(OC3CCNCC3)c(Br)c2)CC1)c1ccno1`, the IC50 amounted to 340 nM.

For `COc1ccc(-c2ccc3cc(C(=O)NC4CCN(Cc5ccc(OC6CCNCC6)c(Br)c5)CC4)sc3c2)cc1`, the IC50 came to 49 nM.

On to `O=C(NC1CCN(Cc2ccc(OC3CCNCC3)c(Br)c2)CC1)c1cc2ccc(-c3ccccc3)cc2s1`, for which the half-maximal inhibitory concentration (IC50) is 90 nM.

Turning to `O=C(NC1CCN(Cc2ccc(OC3CCNCC3)c(Br)c2)CC1)c1ccco1`, the IC50 is 770 nM.

With `O=C(NC1CCN(Cc2ccc(OC3CCNCC3)c(Br)c2)CC1)c1cc2cc(F)ccc2s1`, the IC50 amounted to 53 nM.

For `O=C(NC1CCN(Cc2ccc(OC3CCNCC3)c(Br)c2)CC1)c1cc2cc(C(F)(F)F)ccc2s1`, the half-inhibitory concentration (IC50) came out at 100 nM.

`O=C(NC1CCN(Cc2ccc(OC3CCNCC3)c(Br)c2)CC1)c1cc2cc([N+](=O)[O-])ccc2s1`: the IC50 amounted to 49 nM.

For the molecule `O=C(NC1CCN(Cc2ccc(OC3CCNCC3)c(Br)c2)CC1)c1cc2ccccc2s1`, the IC50 came out at 63 nM.

As for `O=C(NC1CCN(Cc2ccc(OC3CCNCC3)c(Br)c2)CC1)c1cc2cc(-c3ccccc3)ccc2s1`, the IC50 was found to be 310 nM.

Take `CCc1ccc2sc(C(=O)NC3CCN(Cc4ccc(OC5CCNCC5)c(Br)c4)CC3)cc2c1`: the IC50 was found to be 180 nM.

Consider `O=C(NC1CCN(Cc2ccc(OC3CCNCC3)c(Br)c2)CC1)c1cc2ccc(-c3ccc(F)cc3)cc2s1`, for which the concentration for half-maximal inhibition (IC50) is 74 nM.

System in another series: not listed separately
Kind of series: Metabolic stability in rat liver microsomes after 30 mins. Format: ADME. The following applies: read-out: Stability. (In general: Liver microsomes are a subcellular fraction often used to study metabolism.)
Regarding `N#Cc1ccc2sc(C(=O)NC3CCN(Cc4ccc(OC5CCNCC5)c(Br)c4)CC3)cc2c1`, the remaining at 0.5 h is 74%.

Another series addresses CYP3A4 (Homo sapiens, UniProt P08684). In words: Inhibition of CYP3A4 (unknown origin) at 10 uM. Format: ADME.
Conditions: not given
`N#Cc1ccc2sc(C(=O)NC3CCN(Cc4ccc(OC5CCNCC5)c(Br)c4)CC3)cc2c1` came in with an inhibition at 10 µM of 75%.

System in the next series: not listed separately
In words: Metabolic stability in human liver microsomes after 30 mins. The series is classed as ADME. The following applies: read-out: Stability.
On to `N#Cc1ccc2sc(C(=O)NC3CCN(Cc4ccc(OC5CCNCC5)c(Br)c4)CC3)cc2c1`, for which the remaining at 0.5 h was found to be 85%.

(Values after ChEMBL document CHEMBL3856257, “Benzo[b]thiophene-2-carboxamide derivatives as potent urotensin-II receptor antagonists” (Bioorg Med Chem Lett, 2016).)
